STAT3 activator – increases IL-6 driven STAT3 reporter signal | U3A cells, IL-6 STAT3-luciferase reporter, luminescence; 100% = signal with IL-6 EC80 alone | AID 871 | 0.91% of 190,000 active | activation (% of control), % at 5.6 µM;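 active means activation above the screen-wide mean of compound activation plus 3 SD, cut at about 130% in these data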;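 further: 0% = background luminescence of wells with medium and substrate only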
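Detection: reporter luminescence signal / Assay system: STAT1-lacking human U3A cells, STAT3 luciferase reporter / Incubation: compound pre-incubation 1 h before IL-6, then 6 h stimulation at 37 °C / Control set: IL-6-only high control / Read-out: % activation relative to IL-6 control / Probe or stimulus: Interleukin-6, 33 ng/mL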
STAT1 activator – STAT1 signaling activation | activation (% of control), % at 5.5 µM | NIH 3T3 STAT1-luciferase reporter, IFN-gamma, luminescence; 100% = IFN-gamma alone, no compound | AID 932 | 2.6% of 200,000 active;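 active means activation above the screen-wide mean activation plus 3 SD, cut at about 130% in these data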;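 further: raw ratio to IFN-gamma control signal so 100% means no change and 0% no light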
STAT3 inh – reduces IL-6 driven STAT3 reporter signal; U3A cells, IL-6 STAT3-luciferase reporter, luminescence; host cell line lacks STAT1; inhibition, % at 5.5 µM; 0.89% of 190,000 active; AID 862;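 active means inhibition above the mean inhibition across all screened compounds plus 3 SD, cut at about 44% in these data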;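 further: 0% = DMSO only wells and 100% = 100 µM nifuroxazide control wells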
STAT1 blocker – reduces IFN-gamma driven STAT1 reporter signal. NIH 3T3 STAT1-luciferase reporter, luminescence. 0.35% of 200,000 active. inhibition, % at 5.5 µM. AID 920;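 active means inhibition above a set limit, the mean inhibition across all tested compounds plus 3 SD, cut at about 34% in these data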;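 further: 0% = IFN-gamma with DMSO and 100% = IFN-gamma with 300 µM nifuroxazide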
APP 5'UTR act – activates APP 5'UTR luciferase reporter; SH-SY5Y APP 5'UTR luciferase reporter, luminescence; zero percent = DMSO vehicle wells; activation, % at 2 µM; 1% of 190,000 active; AID 1276;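 active means activation above a set limit, based on mean plus 3 SD of controls, cut at about 140% in these data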
NF-kB expr up – NF-kB expression increase, human neuronal cells | 1.6% of 190,000 active | NF-kB reporter expression; stronger effect = higher value | fold change at 12.5 µM; in the data active means fold change above about 3.3
Numbers without * were called inactive; nt = no result shown. Only some compounds are listed: those with a hit (about 5.1% of all), similar ones and a draw of the others.

SMILES	STAT3 activator	STAT1 activator	STAT3 inh	STAT1 blocker	APP 5'UTR act	NF-kB expr up
O=C(Nc1ccccn1)c1csc2c1CCCC2	100.1	137.4*	3.3	-43.0	132.6	3.91*
Fc1ccc(N/N=C/c2ccncc2)c(F)c1	91.5	129.1*	12.5	-32.3	25.3	1.73
O=C(NC(=S)NCC1CCCO1)C(c1ccccc1)c1ccccc1 (stereo unspecified)	93.8	102.5	12.0	-2.8	-7.5	1.18
O=C(c1cc2ccccc2oc1=O)N(Cc1ccc2c(c1)OCO2)Cc1ccco1	98.3	103.4	8.0	-3.8	13.6	1.14
CCn1c(C(=O)OC)cc2c1ccn2-c1ccc(F)cc1	94.6	144.3*	9.6	-48.3	79.6	2.81
O=C(CNCC1CCCO1)NCc1ccco1 (stereo unspecified)	104.3	105.1	-0.5	-7.2	-16.9	1.04
CCOC(=O)N1CCN(S(=O)(=O)c2cc([N+](=O)[O-])c(C)cc2C)CC1	101.3	96.3	3.0	2.6	10.1	0.87
c1ccc(OCCOc2ncnc3sccc23)cc1	98.9	131.2*	3.9	-33.8	67.0	2.72
COc1ccc(/C=C/C(=O)N2CCN(S(=O)(=O)c3ccccc3)CC2)cc1OC	96.5	138.4*	9.3	-42.9	7.5	0.89
Cc1ccc(-c2cc3ncc(C#N)c(N)n3n2)cc1	90.5	130.1*	15.9	-37.0	75.8	1
O=C(O)c1cc2c(ccc3ccccc32)o1	106.4	106.8	2.7	-7.5	11.2	1.27
CCOC(=O)c1[nH]c2ccc(OC)cc2c1NC(=S)N1CCN(c2ccccc2OC)CC1	102.7	110.5	-0.9	-11.8	-15.6	0.5
NC1=NC(=O)/C(=C\C=C\c2ccccc2)S1	102.1	134.3*	0.6	-38.0	19.4	1.49
Cc1nn(C)c(C)c1CNC(=O)Nc1ccc(Cl)cc1	103.9	128.9*	-2.3	-33.5	54.9	2.02
CCOC(=O)COc1ccc(C2CC(C)=NN2c2ccccc2)cc1 (stereo unspecified)	104.3	104.3	-1.6	-5.9	13.4	1.02
COc1ccc(-c2csc(N(C)C(=O)c3cccs3)n2)cc1	91.5	131.2*	13.2	-36.2	72.9	1.48
COc1ccc(OC)c(N/C(C)=C/C(=O)c2ccccc2)c1	107.0	133.7*	-8.2	-38.4	77.1	1.06
CCOc1ccc(CNc2ccc(S(N)(=O)=O)cc2)cc1	95.7	96.6	13.7	3.8	-0.1	1.42
CCC(=O)N1N=C(c2ccc(NS(C)(=O)=O)cc2)CC1c1ccc(N(C)C)cc1 (stereo unspecified)	111.0	128.6*	-5.8	-33.8	23.6	2.04
COc1cccc(CC(=O)N[C@@H](CCSC)c2nc3ccccc3[nH]2)c1	109.6	95.8	-7.5	2.6	7.2	0.96
O=C(Nc1ccc(F)cc1)Nc1nnc(-c2ccco2)s1	91.6	122.4	14.6	-21.8	106.6	1.45
COc1cccc(C(=O)O/N=C(\N)c2ccc([N+](=O)[O-])cc2)c1OC	97.9	132.4*	8.6	-35.4	nt	2.7
O=C(NCCCN1CCOCC1)c1cc(-c2cccs2)on1	120.5	119.4	-21.3	-21.1	22.1	7.29*
COc1ccc2oc(=Nc3ccc(C(=O)O)cc3)c(C(=O)NCc3ccco3)cc2c1	101.0	97.5	5.6	1.2	15.7	1.21
C/C=C/C=C/C(=O)Nc1nccs1	101.6	112.0	-3.0	-13.4	-5.7	1.68
SMILES	STAT3 activator	STAT1 activator	STAT3 inh	STAT1 blocker	APP 5'UTR act	NF-kB expr up
CCCOc1ccc(/C=N/Nc2ccccn2)cc1OC	101.0	147.7*	0.7	-51.3	118.1	2.41
Cc1cccnc1Nc1nc(-c2ccc(O)cc2O)cs1	97.4	121.0	6.0	-23.2	35.9	3.88*
O=C(O)c1cnc(-c2ccccc2)nc1Sc1ccccc1Cl	134.6*	102.9	-39.7	-3.3	-11.9	1.02
CCOC(=O)c1c(NC(=O)CSc2c[nH]c3ccccc23)sc2c1CCCC2	134.6*	101.2	-40.4	-1.3	-9.8	3.17
O=C(N/N=C/c1cccc(F)c1)c1csc2c1CCCC2	102.3	142.5*	-1.5	-47.6	123.3	5.47*
COCCn1c(SCC#N)nnc1-c1ccc([N+](=O)[O-])cc1	98.0	102.7	8.6	-5.1	-12.8	1.12
COc1cccc(CN=C2Nc3ccccc3CS2)c1	111.4	147.3*	-4.2	-50.0	110.8	3.94*
Cc1ccc(CSCCNC(=O)c2ccc(NS(C)(=O)=O)cc2)cc1	103.5	99.9	2.5	-2.0	-6.3	1.04
NC(=O)c1ccsc1NC(=O)c1ccc2c(c1)CCCC2	68.9	138.8*	36.0	-42.8	180.3*	8.23*
Cc1ccc(C2=NN(C(=O)CN3C(=O)c4ccccc4S3(=O)=O)C(c3ccco3)C2)cc1 (stereo unspecified)	97.3	103.6	4.6	-5.4	-7.8	0.81
CCCc1ccc(C#N)c(SC2CC(=O)N(c3ccc(OC)cc3)C2=O)n1 (stereo unspecified)	102.8	102.0	1.3	-3.8	4.0	1.06
COc1cc(/C=N/Nc2ccccn2)cc(OC)c1O	89.3	107.0	17.3	-5.6	-15.2	1.85
O=c1[nH]c(=O)n(-c2ccccc2)c2c1C(C(F)(F)F)(C(F)(F)F)N=C(C1CCCCC1)N2	107.3	96.0	-11.5	4.5	-3.2	0.8
O=C1C(Cl)=C(NC2CCCCC2)C(=O)N1c1ccc(Cl)cc1	110.0	140.8*	-7.5	-44.9	-14.3	2.11
COc1ccc(S(=O)(=O)N(CC(=O)NC2CC2)c2ccc(C)cc2)cc1	101.3	99.5	10.0	-0.3	12.4	0.83
CCOC(=O)c1sc(NC(=O)Cn2nnc3sc4c(c3c2=O)CCC(C(C)(C)C)C4)nc1C (stereo unspecified)	108.0	105.2	-12.7	-3.1	8.7	1.26
Cc1ccc(NC(=O)Cc2cc(C(=O)O)c3ccccc3n2)c(C)c1	98.1	113.5	6.6	-16.4	-11.9	4.59*
O=C(CSc1nnc(SCc2ccc(Cl)cc2)s1)N/N=C/c1c(Cl)cccc1Cl	100.0	110.0	-1.5	-10.9	18.0	1.1
Cc1ccc(Cl)c(OC(=O)c2ccc(N3CCOCC3)c([N+](=O)[O-])c2)c1	108.1	98.7	-7.4	1.4	19.1	1.09
CCCc1cc(C(=O)O)c2ccccc2n1	95.3	100.2	2.7	-0.2	-5.7	1.13
N#CC(C#N)=C1NC2(CCCC2)Cc2ccccc21	106.3	101.3	-5.0	-1.4	-17.4	0.91
O=C(O)CCNC(=O)/C(=C/C=C/c1ccccc1)NC(=O)c1ccccc1	98.5	106.6	6.0	-9.0	11.8	1.26
CC1=CC(C)=Nc2ccccc2N1	118.2	128.7*	-14.9	-31.4	20.5	1.44
Cc1nc2ccc(Cl)cn2c1C(=O)NN	98.7	107.6	2.2	-7.4	-16.5	1.12
CCOc1ccc(N=C(/C(C(=O)C(=O)N2CCOCC2)=C(\O)c2ccccc2)c2ccccc2)cc1	96.4	139.1*	8.6	-44.2	88.2	2.11
CCOC(=O)c1c(C)[nH]c(C(=O)COC(=O)CNC(=O)C2CCCCC2)c1C	107.4	135.6*	-3.0	-39.1	-9.9	1.1

Compound activity as filed in PubChem.
